According to ChEMBL document CHEMBL2380285, “Quinolin-4(1H)-imines are potent antiplasmodial drugs targeting the liver stage of malaria” (J Med Chem, 2013):
pIC50: −log10 of the molar value. Active and inactive are the calls of the source. The rule behind the calls is not given here.

Tests used:
[1] = Cytotoxicity against human HepG2 cells after 48 hrs by Alamar Blue assay; assay type: cell-based
[2] = Half life in rat liver microsomes at 1 uM after 24 hrs by LC-MS/MS analysis
Plasmodium falciparum [3] = experiment: Antiplasmodial activity against ring stage Plasmodium falciparum W2 infected in human RBC after 48 hrs by FACS analysis; assay type: functional, organism-based; conditions: W2, 48 h
[4] = Inhibition of heme crystallization to hemozoin; assay type: functional
[5] = Binding affinity to hematin (unknown origin) by UV-visible titration analysis
[6] = Selectivity index, ratio of CC50 for human HepG2 cells to IC50 for liver stage Plasmodium berghei; assay type: functional
Plasmodium berghei [7] = experiment: Antiplasmodial activity against liver stage Plasmodium berghei infected in human HuH7 cells co-expressing GFP-Luccon treated for 1 hr prior to infection followed by 24 hrs after compound washout measured after 48 hrs post-infection by Alamar Blue assay; assay type: functional, organism-based; conditions: Huh-7
Procedure, shortened: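 Huh-7 hepatoma cells infected with P. berghei were exposed to a rising series of inhibitor concentrations, with 10 μM the highest tested. IC50 was read from sigmoidal concentration–response curves.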

Plasmodium berghei [8] = experiment: Ratio of primaquine IC50 to compound IC50 for liver stage Plasmodium berghei infected in human HuH7 cells; assay type: functional, Huh-7
[9] = Inhibition of Cytochrome b-c1 complex in Plasmodium falciparum 3D7A mitochondria assessed as antimycin-sensitive decylubiquinol-cytochrome c oxidoreductase level
Plasmodium falciparum [10] = experiment: Inhibition of Plasmodium falciparum Enoyl-ACP reductase using Crotonoyl-CoA as substrate up to 50 uM after 20 mins by fluorescence assay
Plasmodium falciparum [11] = experiment: Inhibition of Plasmodium falciparum thioredoxin reductase using DTNB as substrate up to 50 uM after 1 hr by colorimetric assay
[12] = target: T1, Dihydroorotate dehydrogenase (fumarate) (Saccharomyces cerevisiae S288c) (UniProt P28272); experiment: Inhibition of Saccharomyces cerevisiae DHODH expressed in Plasmodium falciparum Dd2 by [3H]-hypoxanthine incorporation assay
T1 sequence (whole entry): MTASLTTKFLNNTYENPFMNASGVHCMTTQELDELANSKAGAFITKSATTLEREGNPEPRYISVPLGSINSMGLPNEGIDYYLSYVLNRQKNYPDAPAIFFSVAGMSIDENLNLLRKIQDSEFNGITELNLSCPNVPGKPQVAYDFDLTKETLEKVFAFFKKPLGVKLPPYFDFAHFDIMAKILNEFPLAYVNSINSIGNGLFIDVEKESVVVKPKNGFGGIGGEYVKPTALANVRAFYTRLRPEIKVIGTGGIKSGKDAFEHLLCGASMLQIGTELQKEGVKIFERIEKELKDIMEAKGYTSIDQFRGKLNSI

[13] = target: T1, Dihydroorotate dehydrogenase (fumarate) (Saccharomyces cerevisiae S288c); experiment: Inhibition of Saccharomyces cerevisiae DHODH expressed in Plasmodium falciparum Dd2 by [3H]-hypoxanthine incorporation assay in presence of proguanil

CCn1cc/c(=N\c2ccc(-c3ccccc3)cc2)c2ccc(Cl)cc21
CC50 at 48 h [1]: 4610 nM | half-life at 24 h, 1 µM ([2]; liver microsomes): 4 h | pIC50 (Plasmodium falciparum [3]): 6.27 | pIC50 [4]: 4.72 | logKA [5]: 5.6 | Ratio CC50/IC50 [6]: 23.6 | pIC50 (Plasmodium berghei [7]): 6.70

CCn1cc/c(=N\c2cccc(CCc3ccc(OC(F)(F)F)cc3)c2)c2ccc(Cl)cc21
CC50 at 48 h [1]: 3940 nM | pIC50 (Plasmodium falciparum [3]): 5.51 | logKA [5]: 5.2 | Ratio CC50/IC50 [6]: 17.4 | pIC50 (Plasmodium berghei [7]): 6.64

CCn1cc/c(=N\c2cccc(CCc3ccc(OC(F)(F)F)cc3)c2)c2ccc(C(F)(F)F)cc21
CC50 at 48 h [1]: 6090 nM | pIC50 (Plasmodium falciparum [3]): 5.78 | logKA [5]: 4.9 | Ratio CC50/IC50 [6]: 25.9 | pIC50 (Plasmodium berghei [7]): 6.63

CCn1cc/c(=N\c2cccc(CCc3ccc(Cl)cc3)c2)c(Cl)c1
pIC50 (Plasmodium berghei [7]): 6.39

Cc1nc(C)c(Cl)c(O)c1Cl [CLOPIDOL]
logKA [5]: 4.7 | pIC50 (Plasmodium berghei [7]): 5.84

CCn1cc/c(=N\c2ccc(Oc3ccc(Cl)cc3)cc2)c2ccc(Cl)cc21
CC50 at 48 h [1]: 2690 nM | half-life at 24 h, 1 µM ([2]; microsomes): 3.9 h | pIC50 (Plasmodium falciparum [3]): 5.96 | pIC50 [4]: 4.79 | logKA [5]: 5.1 | Ratio IC50 (Plasmodium berghei [8]): 94 | Ratio CC50/IC50 [6]: 30.9 | pIC50 (Plasmodium berghei [7]): 7.06

O=C1C(O)=C([C@H]2CC[C@H](c3ccc(Cl)cc3)CC2)C(=O)c2ccccc21 [ATOVAQUONE]
pIC50 [9]: 9.52 | pIC50 (Plasmodium berghei [7]): 9.42

Cn1cc/c(=N\c2ccc(Oc3ccc(C(F)(F)F)cc3)cc2)c2ccc(Cl)cc21
CC50 at 48 h [1]: 3080 nM | half-life at 24 h, 1 µM ([2]; liver microsomes): 4.1 h | pIC50 (Plasmodium falciparum [3]): 5.97 | logKA [5]: 4.9 | Ratio CC50/IC50 [6]: 13.4 | pIC50 (Plasmodium berghei [7]): 6.64

CCn1cc/c(=N\c2ccc(Oc3ccccc3)cc2)c2ccc(Cl)cc21
CC50 at 48 h [1]: 5330 nM | pIC50 (Plasmodium falciparum [3]): 6.05 | logKA [5]: 5.4 | Ratio CC50/IC50 [6]: 24.9 | pIC50 (Plasmodium berghei [7]): 6.67

CCOC(=O)c1cn(C)c2ccc(F)cc2/c1=N/c1ccc(-c2ccccc2)cc1
pIC50 (Plasmodium falciparum [3]): 5.23 | pIC50 (Plasmodium berghei [7]): < 5.00

CCOC(=O)c1cn(CC)c2ccc(F)cc2/c1=N/c1ccc(-c2ccccc2)cc1
pIC50 (Plasmodium falciparum [3]): 5.27 | pIC50 (Plasmodium berghei [7]): < 5.00

CCn1cc/c(=N\c2ccc(Oc3cccc(OC(F)(F)F)c3)cc2)c2ccc(Cl)cc21
CC50 at 48 h [1]: 5160 nM | inhibition (Plasmodium falciparum [10]): inactive | inhibition (Plasmodium falciparum [11]): inactive | inhibition [12]: inactive | pIC50 (Plasmodium falciparum [3]): 5.93 | inhibition [13]: inactive | pIC50 [9]: 5.92 | pIC50 [4]: 4.81 | logKA [5]: 5.1 | Ratio IC50 (Plasmodium berghei [8]): 94 | Ratio CC50/IC50 [6]: 63.7 | pIC50 (Plasmodium berghei [7]): 7.09

CCn1cc/c(=N\c2ccc(Oc3ccc(OC(F)(F)F)cc3)cc2)c2ccc(Cl)cc21
CC50 at 48 h [1]: 3530 nM | pIC50 (Plasmodium falciparum [3]): 6.02 | pIC50 [4]: 4.87 | logKA [5]: 4.9 | Ratio CC50/IC50 [6]: 24.3 | pIC50 (Plasmodium berghei [7]): 6.84

O=C(CC1NCCCC1O)Cn1cnc2cc(Br)c(Cl)cc2c1=O (stereo unspecified) [HALOFUGINONE]
pIC50 (Plasmodium berghei [7]): 7.77

CCn1cc/c(=N\c2ccc(-c3ccccc3)cc2)c2ccc(C(F)(F)F)cc21
CC50 at 48 h [1]: 7040 nM | half-life at 24 h, 1 µM ([2]; liver microsomes): 4.2 h | inhibition (Plasmodium falciparum [10]): inactive | inhibition (Plasmodium falciparum [11]): inactive | inhibition [12]: inactive | pIC50 (Plasmodium falciparum [3]): 6.23 | inhibition [13]: inactive | pIC50 [9]: 4.55 | pIC50 [4]: 4.77 | logKA [5]: 5.7 | Ratio CC50/IC50 [6]: 12.2 | pIC50 (Plasmodium berghei [7]): 6.24

CCn1cc/c(=N\c2ccc(Oc3ccc(C(F)(F)F)cc3)cc2)c2ccc(Cl)cc21
CC50 at 48 h [1]: 3200 nM | pIC50 (Plasmodium falciparum [3]): 5.90 | pIC50 (Plasmodium berghei [7]): 6.63

CCn1cc/c(=N\c2ccc(Oc3cccc(OC(F)(F)F)c3)cc2)c2ccc(C(F)(F)F)cc21
CC50 at 48 h [1]: 12900 nM | half-life at 24 h, 1 µM ([2]; microsomes): 8.5 h | pIC50 (Plasmodium falciparum [3]): 5.81 | logKA [5]: 3.9 | Ratio CC50/IC50 [6]: 24 | pIC50 (Plasmodium berghei [7]): 6.27

CCN(CC)CCCC(C)Nc1ccnc2cc(Cl)ccc12 (stereo unspecified) [CHLOROQUINE]
pIC50 [4]: 5.18

CCn1cc/c(=N\c2ccc(Cc3ccccc3)cc2)c2ccc(Cl)cc21
CC50 at 48 h [1]: 2890 nM | pIC50 (Plasmodium falciparum [3]): 5.77 | logKA [5]: 5 | Ratio CC50/IC50 [6]: 4.91 | pIC50 (Plasmodium berghei [7]): 6.23
